Reference: ChEMBL document CHEMBL1124600, “Synthesis and biological properties of purine and pyrimidine 5'-deoxy-5'-(dihydroxyphosphinyl)-beta-D-ribofuranosyl analogues of AMP, GMP, IMP, and CMP” (J Med Chem, 1989)
The source made the active and inactive calls. The rule behind the calls is not given here.

How the values were obtained:
Human alphaherpesvirus 2 [1] = assay: Antiviral activity at <=320 uM determined in a culture of Herpes simplex virus type 2; IA = inactive; format: functional, organism-based
unidentified adenovirus [2] = assay: Antiviral activity at <=320 uM determined in a culture of Adenovirus type 2; IA = inactive; format: functional, organism-based
CCRF-CEM = assay: Antitumor activity at <=100 uM determined in a 3-5 days culture of CCRF-CEM(human T cell leukemia); NA = no activity was shown; format: functional, cell-based
Outline: (§1)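 Wells seeded at (5–10) × 10³ cells with compound at 0.1–100 μM, triplicate wells, 37 °C. L1210 and WI-L2 ran 3 days, CCRF-CEM 4 days, Lovo/L 5 days. MTT was then added for 2 h and formazan dissolved in 2-propanol/0.04 M HCl before absorbance reading. ID50 is the concentration giving 50% of control growth.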

L1210 = assay: Antitumor activity at <=100 uM determined in a 3-5 days culture of L1210 murine leukemia; NA = no activity was shown; format: functional, cell-based; conditions: Mus musculus; outline: as §1
Enterovirus [3] = assay: Antiviral activity at <=320 uM determined in a culture of Rhinovirus type 1-A; IA = inactive; format: functional, organism-based
WIL2 [4] = assay: Antitumor activity at <=100 uM determined in a 3-5 days culture of WI-L2 (human B-ltmphoblast); NA = no activity was shown; format: functional, cell-based; outline: as §1
Influenza A virus [5] = assay: Antiviral activity at <=320 uM determined in a culture of Influenza A; IA = inactive; format: functional, organism-based; conditions: unidentified influenza virus
[6] = Percent of phosphorylated forms of compound at 4 hr after phosphorylation by nucleoside monophosphate kinase; conditions: Bos taurus
Visna-maedi virus [7] = assay: Antiviral activity at <=320 uM determined in a culture of Visna virus; IA = inactive; format: functional, organism-based
LoVo = assay: Antitumor activity at <=100 uM determined in a 3-5 days culture of LOVO/L (human colon carcinoma); NA = no activity was shown; format: functional, cell-based; outline: as §1
Enterovirus [8] = assay: Antiviral activity at 100 uM determined in a culture of Rhinovirus type 1-A; IA = inactive; format: functional, organism-based
Visna-maedi virus [9] = assay: Antiviral activity at 1-3 uM determined in a culture of Visna virus; IA = inactive; format: functional, organism-based
Influenza A virus [10] = assay: Antiviral activity at 10-30 uM determined in a culture of Influenza A; IA = inactive; format: functional, organism-based; conditions: unidentified influenza virus
Human alphaherpesvirus 2 [11] = assay: Antiviral activity at 1-3 uM determined in a culture of Herpes simplex virus type 2; IA = inactive; format: functional, organism-based
Human respirovirus 3 = assay: Antiviral activity at 10-30 uM determined in a culture of Parainfluenza virus type 3; IA = inactive; format: functional, organism-based
unidentified adenovirus [12] = assay: Antiviral activity at 100 uM determined in a culture of Adenovirus type 2; IA = inactive; format: functional, organism-based
WIL2 [13] = assay: Antitumor activity at <=100 uM determined in a 3-5 days culture of WI-L2 […]; NA = no activity was shown; format: functional, cell-based; outline: as §1

SMILES	Activity (Human alphaherpesvirus 2 [1])	Activity (unidentified adenovirus [2])	Activity (CCRF-CEM)	Activity (L1210)	Activity (Enterovirus [3])	Activity (WIL2 [4])	Activity (Influenza A virus [5])	% nucleotide present [6]	Activity (Visna-maedi virus [7])	Activity (LoVo)	Activity (Enterovirus [8])	Activity (Visna-maedi virus [9])	Activity (Influenza A virus [10])	Activity (Human alphaherpesvirus 2 [11])	Activity (Human respirovirus 3)	Activity (unidentified adenovirus [12])	Activity (WIL2 [13])
Nc1ccn(C2O[C@H](CP(=O)(O)O)[C@@H](O)[C@H]2O)c(=O)n1 (stereo partly drawn)	inactive	inactive	inactive	inactive	inactive	inactive	inactive	87%	inactive	inactive	–	–	–	–	–	–	–
O=c1ccn(C2O[C@H](CP(=O)(O)O)[C@@H](O)[C@H]2O)c(=O)[nH]1 (stereo partly drawn)	inactive	inactive	inactive	inactive	inactive	inactive	inactive	–	inactive	inactive	–	–	–	–	–	–	–
NC(=O)c1ncn([C@@H]2O[C@H](CO)[C@@H](O)[C@H]2O)n1	–	–	–	–	–	–	–	–	–	–	inactive	inactive	inactive	inactive	inactive	inactive	–
O=P(O)(O)C[C@H]1OC(n2cnc3c(O)ncnc32)[C@H](O)[C@@H]1O (stereo partly drawn)	inactive	inactive	inactive	inactive	inactive	–	inactive	–	inactive	inactive	–	–	–	–	–	–	inactive
Nc1nc(O)c2ncn(C3O[C@H](CP(=O)(O)O)[C@@H](O)[C@H]3O)c2n1 (stereo partly drawn)	inactive	inactive	inactive	inactive	inactive	inactive	inactive	–	inactive	inactive	–	–	–	–	–	–	–
